pKi: −log10 of the molar value. Values belong to the compound of their own block, whether it stands above or below them. Activity calls are given as the source filed them. The calls are words filed in the database; no cut-off is given here.
Columns and labels:
Mus musculus [1] = test: Neurotoxicity in CF1 mouse assessed as minimal motor impairment at 300 mg/kg, ip after 4 hrs by rotorod test; type: toxicity, organism-based; set-up: dose 300 mg/kg, route intraperitoneal; details: in vivo
Method in brief: (§1)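 Rotarod neurotoxicity screen in mice dosed i.p. at 30, 100 or 300 mg/kg, read 0.5 or 4 h after dosing. The animal must stay on a rod rotating at 6 rpm without falling, measured 3 times within 1 min. A fall counts as minimal motor impairment. Result is recorded as impaired animals over animals used.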

Mus musculus [2] = test: Neurotoxicity in CF1 mouse assessed as minimal motor impairment at 30 mg/kg, ip after 4 hrs by rotorod test; type: toxicity, organism-based; set-up: dose 30 mg/kg, route intraperitoneal; details: in vivo; method in brief: as §1
Mus musculus [3] = test: Neurotoxicity in CF1 mouse assessed as minimal motor impairment at 100 mg/kg, ip after 4 hrs by rotorod test; type: toxicity, organism-based; set-up: dose 100 mg/kg, route intraperitoneal; details: in vivo; method in brief: as §1
Mus musculus [4] = test: Neurotoxicity in CF1 mouse assessed as minimal motor impairment at 300 mg/kg, ip after 0.5 hrs by rotorod test; type: toxicity, organism-based; set-up: dose 300 mg/kg, route intraperitoneal; details: in vivo; method in brief: as §1
Mus musculus [5] = test: Neurotoxicity in CF1 mouse assessed as minimal motor impairment at 30 mg/kg, ip after 0.5 hrs by rotorod test; type: toxicity, organism-based; set-up: dose 30 mg/kg, route intraperitoneal; details: in vivo; method in brief: as §1
Mus musculus [6] = test: Anticonvulsant activity in CF1 mouse assessed as protection against maximal electroshock-induced seizures at 300 mg/kg, ip after 0.5 hrs; type: functional, organism-based; set-up: dose 300 mg/kg
Method in brief: (§2)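 Mice given compound i.p. at 30, 100 or 300 mg/kg and tested 0.5 or 4 h after dosing. Seizures were induced by maximal electroshock (MES) or subcutaneous metrazole (ScMet). Prevention of seizures counts as protection. Result is recorded as number of animals protected over number tested.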

Mus musculus [7] = test: Anticonvulsant activity in CF1 mouse assessed as protection against maximal electroshock-induced seizures at 100 mg/kg, ip after 0.5 hrs; type: functional, organism-based; set-up: dose 100 mg/kg; method in brief: as §2
Mus musculus [8] = test: Anticonvulsant activity in CF1 mouse assessed as protection against maximal electroshock-induced seizures at 30 mg/kg, ip after 0.5 hrs; type: functional, organism-based; set-up: dose 30 mg/kg; method in brief: as §2
Mus musculus [9] = test: Anticonvulsant activity in CF1 mouse assessed as protection against subcutaneous metrazole-induced seizures at 300 mg/kg, ip after 4 hrs; type: functional, organism-based; set-up: dose 300 mg/kg; method in brief: as §2
Mus musculus [10] = test: Anticonvulsant activity in CF1 mouse assessed as protection against subcutaneous metrazole-induced seizures at 100 mg/kg, ip after 4 hrs; type: functional, organism-based; set-up: dose 100 mg/kg; method in brief: as §2
Mus musculus [11] = test: Anticonvulsant activity in CF1 mouse assessed as protection against subcutaneous metrazole-induced seizures at 30 mg/kg, ip after 4 hrs; type: functional, organism-based; set-up: dose 30 mg/kg; method in brief: as §2
Mus musculus [12] = test: Anticonvulsant activity in CF1 mouse assessed as protection against subcutaneous metrazole-induced seizures at 300 mg/kg, ip after 0.5 hrs; type: functional, organism-based; set-up: dose 300 mg/kg; method in brief: as §2
Mus musculus [13] = test: Anticonvulsant activity in CF1 mouse assessed as protection against subcutaneous metrazole-induced seizures at 100 mg/kg, ip after 0.5 hrs; type: functional, organism-based; set-up: dose 100 mg/kg; method in brief: as §2
Mus musculus [14] = test: Anticonvulsant activity in CF1 mouse assessed as protection against subcutaneous metrazole-induced seizures at 30 mg/kg, ip after 0.5 hrs; type: functional, organism-based; set-up: dose 30 mg/kg; method in brief: as §2
Mus musculus [15] = test: Anticonvulsant activity in CF1 mouse assessed as protection against maximal electroshock-induced seizures at 300 mg/kg, ip after 4 hrs; type: functional, organism-based; set-up: dose 300 mg/kg; method in brief: as §2
Mus musculus [16] = test: Anticonvulsant activity in CF1 mouse assessed as protection against maximal electroshock-induced seizures at 100 mg/kg, ip after 4 hrs; type: functional, organism-based; set-up: dose 100 mg/kg; method in brief: as §2
Mus musculus [17] = test: Anticonvulsant activity in CF1 mouse assessed as protection against maximal electroshock-induced seizures at 30 mg/kg, ip after 4 hrs; type: functional, organism-based; set-up: dose 30 mg/kg; method in brief: as §2
Rattus norvegicus [18] = species on record: Rattus norvegicus; test: Displacement of [3H]CGP-12177 from beta1-adrenergic receptor in rat cerebral cortex at 50 uM after 60 mins by scintillation counting; type: tissue-based
[19] = molecular target: T1, Adrenergic receptor alpha-1 (Rattus norvegicus, UniProt P15823+P23944+P43140); test: Displacement of [3H]prazosin from alpha1-adrenergic receptor in rat cerebral cortex after 30 mins by scintillation counting; type: tissue-based
T1 sequence (P15823 whole entry): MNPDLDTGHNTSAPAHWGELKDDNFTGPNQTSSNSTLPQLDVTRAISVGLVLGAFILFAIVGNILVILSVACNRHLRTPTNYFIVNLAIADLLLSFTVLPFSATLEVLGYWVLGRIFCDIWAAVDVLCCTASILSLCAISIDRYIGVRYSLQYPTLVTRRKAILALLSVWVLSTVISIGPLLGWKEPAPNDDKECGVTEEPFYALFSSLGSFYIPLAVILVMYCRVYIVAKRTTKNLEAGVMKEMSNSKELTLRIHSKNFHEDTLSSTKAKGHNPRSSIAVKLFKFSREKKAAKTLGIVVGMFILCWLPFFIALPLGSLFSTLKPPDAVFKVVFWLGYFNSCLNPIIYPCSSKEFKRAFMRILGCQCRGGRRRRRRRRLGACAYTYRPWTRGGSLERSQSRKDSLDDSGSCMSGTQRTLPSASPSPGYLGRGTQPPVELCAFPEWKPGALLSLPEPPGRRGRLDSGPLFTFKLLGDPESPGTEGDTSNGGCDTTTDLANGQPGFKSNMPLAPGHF
T1 sequence (P23944 whole entry): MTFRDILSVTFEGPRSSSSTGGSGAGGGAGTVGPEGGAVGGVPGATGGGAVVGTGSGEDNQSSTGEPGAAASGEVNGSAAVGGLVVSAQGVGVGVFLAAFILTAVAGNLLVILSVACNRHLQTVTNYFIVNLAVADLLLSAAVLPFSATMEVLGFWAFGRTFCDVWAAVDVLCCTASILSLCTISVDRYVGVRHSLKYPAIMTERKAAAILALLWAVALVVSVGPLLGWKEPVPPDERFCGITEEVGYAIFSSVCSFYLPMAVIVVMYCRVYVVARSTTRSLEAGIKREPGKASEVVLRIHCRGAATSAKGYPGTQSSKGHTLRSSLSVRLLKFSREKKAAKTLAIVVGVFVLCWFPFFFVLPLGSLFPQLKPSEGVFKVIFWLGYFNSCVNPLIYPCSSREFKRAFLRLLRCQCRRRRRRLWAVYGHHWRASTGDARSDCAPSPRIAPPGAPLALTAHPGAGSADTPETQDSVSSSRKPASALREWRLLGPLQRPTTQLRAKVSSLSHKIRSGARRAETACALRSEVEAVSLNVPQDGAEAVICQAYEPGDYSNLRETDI
T1 sequence (P43140 whole entry): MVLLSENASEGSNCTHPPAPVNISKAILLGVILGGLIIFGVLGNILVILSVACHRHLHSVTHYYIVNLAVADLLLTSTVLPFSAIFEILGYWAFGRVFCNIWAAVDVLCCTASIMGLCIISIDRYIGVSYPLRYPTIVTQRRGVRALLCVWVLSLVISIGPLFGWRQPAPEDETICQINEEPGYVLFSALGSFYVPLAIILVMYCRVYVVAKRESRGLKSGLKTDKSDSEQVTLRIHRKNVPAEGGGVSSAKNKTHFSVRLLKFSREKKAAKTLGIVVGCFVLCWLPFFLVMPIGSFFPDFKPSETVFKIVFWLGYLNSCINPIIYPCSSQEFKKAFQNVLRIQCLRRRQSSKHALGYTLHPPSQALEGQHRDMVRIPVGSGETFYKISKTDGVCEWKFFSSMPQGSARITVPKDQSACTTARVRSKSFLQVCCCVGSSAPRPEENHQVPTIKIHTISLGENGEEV
Method in brief: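 Radioligand binding on rat brain tissue membranes, run in 96-well format. [3H]prazosin was used for α1 (n = 2) and [3H]CGP-12177 for β1 (n = 2). Ki was calculated by the Cheng–Prusoff equation.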

[20] = molecular target: 5-hydroxytryptamine receptor 7 (Homo sapiens, UniProt P34969); test: Displacement of [3H]5-CT from human 5HT7b receptor expressed in HEK293 cells after 1 hr; type: cell-based
[21] = molecular target: 5-hydroxytryptamine receptor 6 (Homo sapiens, UniProt P50406); test: Displacement of [3H]LSD from human 5HT6 receptor expressed in HEK293 cells after 1 hr; type: cell-based
[22] = molecular target: T2, 5-hydroxytryptamine receptor 1A (Homo sapiens, UniProt P08908); test: Displacement of [3H]8-OH-DPAT from human 5HT1A receptor expressed in HEK293 cells after 1 hr; type: cell-based
T2 sequence (P08908 whole entry): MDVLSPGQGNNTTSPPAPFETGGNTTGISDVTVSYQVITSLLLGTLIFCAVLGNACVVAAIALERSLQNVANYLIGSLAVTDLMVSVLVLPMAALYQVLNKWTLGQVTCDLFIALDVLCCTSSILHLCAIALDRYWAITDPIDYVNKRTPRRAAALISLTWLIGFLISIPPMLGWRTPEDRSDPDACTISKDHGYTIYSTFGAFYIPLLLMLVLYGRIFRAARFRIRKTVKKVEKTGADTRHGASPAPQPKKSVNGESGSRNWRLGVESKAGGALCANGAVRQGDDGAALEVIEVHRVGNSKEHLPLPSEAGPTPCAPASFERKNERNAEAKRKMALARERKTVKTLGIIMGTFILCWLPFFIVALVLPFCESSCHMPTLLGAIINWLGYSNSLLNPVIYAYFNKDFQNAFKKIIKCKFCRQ

Mus musculus [23] = test: Neurotoxicity in CF1 mouse assessed as minimal motor impairment at 100 mg/kg, ip after 0.5 hrs by rotorod test; type: toxicity, organism-based; set-up: dose 100 mg/kg, route intraperitoneal; details: in vivo; method in brief: as §1
Rattus norvegicus [24] = test: Anticonvulsant activity in Sprague-Dawley rat assessed as protection against maximal electroshock-induced seizures at 30 mg/kg, po after 0.25 hrs; type: functional, organism-based; set-up: dose 30 mg/kg
Method in brief: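 Rats dosed orally at 30 mg/kg and tested in MES at several time points after dosing. Protection means seizures were prevented. Result is recorded as number of animals protected over number tested.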

Chain of 5-hydroxytryptamine receptor 7 (P34969 whole entry): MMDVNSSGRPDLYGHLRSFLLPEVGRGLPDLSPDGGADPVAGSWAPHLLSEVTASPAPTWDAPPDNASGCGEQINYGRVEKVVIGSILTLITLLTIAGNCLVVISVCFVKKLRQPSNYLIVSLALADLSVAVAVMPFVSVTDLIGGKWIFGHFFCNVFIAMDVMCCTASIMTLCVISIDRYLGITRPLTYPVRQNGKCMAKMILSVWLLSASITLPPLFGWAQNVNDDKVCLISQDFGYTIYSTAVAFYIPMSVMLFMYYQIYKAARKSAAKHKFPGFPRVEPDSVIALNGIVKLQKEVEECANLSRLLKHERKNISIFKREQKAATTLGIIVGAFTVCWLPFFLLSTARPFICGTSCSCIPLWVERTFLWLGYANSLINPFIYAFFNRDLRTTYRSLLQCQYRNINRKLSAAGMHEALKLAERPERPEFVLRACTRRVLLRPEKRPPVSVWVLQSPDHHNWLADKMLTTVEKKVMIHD
Chain of 5-hydroxytryptamine receptor 6 (P50406 whole entry): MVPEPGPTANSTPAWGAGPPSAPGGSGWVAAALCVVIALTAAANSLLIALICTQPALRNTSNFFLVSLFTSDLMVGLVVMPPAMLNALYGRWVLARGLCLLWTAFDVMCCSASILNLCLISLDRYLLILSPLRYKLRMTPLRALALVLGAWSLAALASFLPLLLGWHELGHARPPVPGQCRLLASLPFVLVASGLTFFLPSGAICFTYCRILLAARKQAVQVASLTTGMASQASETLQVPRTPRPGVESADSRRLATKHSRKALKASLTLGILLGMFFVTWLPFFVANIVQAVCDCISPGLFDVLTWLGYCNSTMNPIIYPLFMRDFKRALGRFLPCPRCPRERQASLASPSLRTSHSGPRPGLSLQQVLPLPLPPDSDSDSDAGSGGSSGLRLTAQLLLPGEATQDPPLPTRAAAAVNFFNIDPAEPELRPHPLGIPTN

Structure (SMILES): COc1ccc2c(=O)c3cc(CN4CCN(c5ccccc5OC)CC4)ccc3oc2c1 [listing 1 of 2 here]
Activity (Mus musculus [1]): Non-toxic
Activity (Mus musculus [2]): Non-toxic
Activity (Mus musculus [3]): Non-toxic
Activity (Mus musculus [4]): Non-toxic
Activity (Mus musculus [5]): Non-toxic

Structure (SMILES): COc1ccc2c(=O)c3cc(CN4CCN(c5ccccc5OC)CC4)ccc3oc2c1 [listing 2 of 2 here]
Activity (Mus musculus [6]): inactive
Activity (Mus musculus [7]): inactive
Activity (Mus musculus [8]): inactive
Activity (Mus musculus [9]): inactive
Activity (Mus musculus [10]): inactive
Activity (Mus musculus [11]): inactive
Activity (Mus musculus [12]): inactive
Activity (Mus musculus [13]): inactive
Activity (Mus musculus [14]): inactive
Activity (Mus musculus [15]): inactive
Activity (Mus musculus [16]): inactive
Activity (Mus musculus [17]): inactive

Structure (SMILES): COc1ccc2c(=O)c3cccc(CN4CCN(c5ccccc5OC)CC4)c3oc2c1.Cl
Activity (Mus musculus [6]): inactive
Activity (Mus musculus [7]): inactive
Activity (Mus musculus [8]): inactive
inhibition (Rattus norvegicus [18]): inactive
Ki [19]: 0.17 µM
pKi [20]: 6.71
pKi [21]: 5.03
pKi [22]: 7.62
Activity (Mus musculus [1]): Non-toxic
Activity (Mus musculus [2]): Non-toxic
Activity (Mus musculus [3]): Non-toxic
Activity (Mus musculus [23]): Non-toxic
Activity (Mus musculus [5]): Non-toxic
Activity (Mus musculus [9]): inactive
Activity (Mus musculus [10]): inactive
Activity (Mus musculus [11]): inactive
Activity (Mus musculus [12]): inactive
Activity (Mus musculus [13]): inactive
Activity (Mus musculus [14]): inactive
Activity (Mus musculus [15]): inactive
Activity (Mus musculus [16]): inactive
Activity (Mus musculus [17]): inactive

Now from value to compound, other results behind:

Ki [19]: 0.49 µM
pKi [20]: 4.77
pKi [21]: 4.72
pKi [22]: 4.80
Structure (SMILES): COc1ccc2c(=O)c3cc(CN4CCN(C)CC4)ccc3oc2c1.Cl.Cl

inhibition (Rattus norvegicus [18]): inactive
Structure (SMILES): COc1ccc2c(=O)c3cc(CN4CCN(Cc5ccccc5)CC4)ccc3oc2c1
Activity (Mus musculus [6]): inactive
Activity (Mus musculus [7]): inactive
Activity (Mus musculus [8]): inactive
Activity (Rattus norvegicus [24]): inactive
Activity (Mus musculus [9]): inactive
Activity (Mus musculus [10]): inactive
Activity (Mus musculus [11]): inactive
Activity (Mus musculus [12]): inactive
Activity (Mus musculus [13]): inactive
Activity (Mus musculus [14]): inactive
Activity (Mus musculus [15]): Active
Activity (Mus musculus [17]): inactive

From ChEMBL document CHEMBL2401625, “Synthesis and evaluation of pharmacological properties of some new xanthone derivatives with piperazine moiety” (Bioorg Med Chem Lett, 2013)
